Experimental data as given in ChEMBL document CHEMBL3826969, “Synthesis and anticancer potential of novel xanthone derivatives with 3,6-substituted chains” (Bioorg Med Chem, 2016).
The source made the active and inactive calls. No cut-off for these calls is given here.

What was measured:
A549 [1] = experiment: Cell cycle arrest in human A549 cells assessed as accumulation at S phase at 25 uM after 48 hrs by propidium iodide staining based flow cytometry (reference value: 9.3 %); assay type: functional
How it was run: (§1)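 A549 cells exposed 48 h to derivative (25 µM), collected, fixed overnight in 70% ethanol, then stained 30 min at room temperature with 50 µg/mL propidium iodide, 200 µg/mL RNase A and 0.3% Triton X-100. Flow cytometry gave sub-G1, G0/G1, S and G2/M fractions; profile from 3 independent experiments.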

A549 [2] = experiment: Induction of apoptosis in human A549 cells assessed as increase in caspase 3/7 activity at 25 uM after 48 hrs by Caspase-Glo 3/7 assay relative to control; assay type: functional
How it was run: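 A549 cells (8×10^3) plated in duplicate in 96-well plates, treated 25 µM for 48 h. Caspase-Glo 3/7 luminescence read after 1 h with substrate; blank (medium plus reagent) subtracted; fold increase = treated/control reading; mean ± 1 SD.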

A549 [3] = experiment: Induction of apoptosis in human A549 cells assessed as early apoptotic cells at 25 uM after 48 hrs by Annexin V-FITC/propidium iodide staining based flow cytometry (reference value: 0.5 %); assay type: functional
A549 [4] = experiment: Induction of apoptosis in human A549 cells assessed as necrotic cells at 25 uM after 48 hrs by Annexin V-FITC/propidium iodide staining based flow cytometry (reference value: 0.1 %); assay type: functional
A549 [5] = experiment: Cell cycle arrest in human A549 cells assessed as accumulation at G2/M phase at 25 uM after 48 hrs by propidium iodide staining based flow cytometry (reference value: 23.4 %); assay type: functional; how it was run: as §1
MDA-MB-231 = experiment: Cytotoxicity against human MDA-MB-231 cells assessed as cell growth inhibition after 48 hrs by MTT assay; assay type: functional, cell-based; details: MDA-MB-231, 48 h
How it was run: (§2)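 Cells seeded in 96-well plates (MDA-MB-231, A549, AsPC-1 5×10^3; PC-3 8×10^3; HCT116 1×10^4 per well), attached 24 h in RPMI-1640 with 10% fetal calf serum at 37°C, 5% CO2. Serially diluted compound (final 0–400 μM, DMSO <0.1%) added for 48 h; 5-FU positive control. MTT read at 560 nm, triplicate; viability = treated/vehicle mean OD.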

[6] = Cytotoxicity against human PC3 cells assessed as cell growth inhibition after 48 hrs by MTT assay; assay type: functional, cell-based; details: PC-3, 48 h; how it was run: as §2
A549 [7] = experiment: Induction of apoptosis in human A549 cells assessed as viable cells at 25 uM after 48 hrs by Annexin V-FITC/propidium iodide staining based flow cytometry (reference value: 98.2 %); assay type: functional; details: A549, 48 h, read-out: Activity
ASPC1 = experiment: Cytotoxicity against human AsPC1 cells assessed as cell growth inhibition after 48 hrs by MTT assay; assay type: functional, cell-based; details: ASPC1, 48 h; how it was run: as §2
A549 [8] = experiment: Cell cycle arrest in human A549 cells assessed as accumulation at G0/G1 phase at 25 uM after 48 hrs by propidium iodide staining based flow cytometry (reference value: 68.1 %); assay type: functional; how it was run: as §1
A549 [9] = experiment: Induction of apoptosis in human A549 cells assessed as late apoptotic cells at 25 uM after 48 hrs by Annexin V-FITC/propidium iodide staining based flow cytometry (reference value: 1.2 %); assay type: functional
A549 [10] = experiment: Cytotoxicity against human A549 cells assessed as cell growth inhibition after 48 hrs by MTT assay; assay type: functional, cell-based; details: A549, 48 h; how it was run: as §2
[11] = Cytotoxicity against human HCT116 cells assessed as cell growth inhibition after 48 hrs by MTT assay; assay type: functional, cell-based; details: HCT-116, 48 h; how it was run: as §2
A549 [12] = experiment: Cell cycle arrest in human A549 cells assessed as accumulation at G2/M phase after 48 hrs by propidium iodide staining based flow cytometry (reference value: 23.4 %); assay type: functional
How it was run: (§3)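 A549 cells exposed 48 h to 25 µM xanthone derivative, fixed overnight in 70% ethanol, then stained 30 min at room temperature with 50 µg/mL propidium iodide, 200 µg/mL RNase A and 0.3% Triton X-100. Sub-G1, G0/1, S and G2/M fractions were measured by flow cytometry. Three independent experiments.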

A549 [13] = experiment: Cell cycle arrest in human A549 cells assessed as accumulation at S phase after 48 hrs by propidium iodide staining based flow cytometry (reference value: 9.3 %); assay type: functional; how it was run: as §3
A549 [14] = experiment: Induction of apoptosis in human A549 cells assessed as late apoptotic cells after 48 hrs by Annexin V-FITC/propidium iodide staining based flow cytometry (reference value: 1.2 %); assay type: functional
How it was run: (§4)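 2 × 10^5 A549 cells seeded and given 25 µM compound for 48 h. Cells were trypsinized and washed in ice-cold PBS. 1 × 10^5 cells were stained with Annexin V-FITC plus propidium iodide in binding buffer for 15 min at room temperature, diluted with binding buffer, kept on ice, and run on a flow cytometer. Quadrants: viable, early apoptotic, late apoptotic, necrotic.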

A549 [15] = experiment: Induction of apoptosis in human A549 cells assessed as necrotic cells after 48 hrs by Annexin V-FITC/propidium iodide staining based flow cytometry (reference value: 0.1 %); assay type: functional; how it was run: as §4
A549 [16] = experiment: Induction of apoptosis in human A549 cells assessed as increase in caspase 3/7 activity after 48 hrs by Caspase-Glo 3/7 assay relative to control; assay type: functional
How it was run: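 In duplicate, 8 × 10^3 A549 cells were treated with 25 µM compound for 48 h. Caspase-3/7 luminescence was read 1 h after adding the Caspase-Glo 3/7 substrate, with blank (medium plus reagent) subtracted. Fold increase = treated reading / control reading. Mean ± 1 SD.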

A549 [17] = experiment: Induction of apoptosis in human A549 cells assessed as viable cells after 48 hrs by Annexin V-FITC/propidium iodide staining based flow cytometry (reference value: 98.2 %); assay type: functional; how it was run: as §4
A549 [18] = experiment: Cell cycle arrest in human A549 cells assessed as accumulation at G0/G1 phase after 48 hrs by propidium iodide staining based flow cytometry (reference value: 68.1 %); assay type: functional; how it was run: as §3
A549 [19] = experiment: Induction of apoptosis in human A549 cells assessed as early apoptotic cells after 48 hrs by Annexin V-FITC/propidium iodide staining based flow cytometry (reference value: 0.5 %); assay type: functional; how it was run: as §4

| Structure (SMILES) | Activity (A549 [1]) | Activity (A549 [3]) | Activity (A549 [4]) | Activity (A549 [5]) | IC50 (MDA-MB-231) | IC50 [6] | viability at 25 µM (A549 [7]) | IC50 (ASPC1) | Activity (A549 [8]) | Activity (A549 [9]) | IC50 (A549 [10]) | IC50 [11] | further results |
| --- | --- | --- | --- | --- | --- | --- | --- | --- | --- | --- | --- | --- | --- |
| CCOC(=O)N1CCN(C(=O)COc2ccc3c(=O)c4ccc(OCC(=O)N5CCN(C(=O)OCC)CC5)c(C)c4oc3c2)CC1 | 11.9% | 1.6% | 0.3% | 23.2% | 64.5 µM | 53.3 µM | 97.1% | 34.1 µM | 65.5% | 1.1% | 84.9 µM | 8.16 µM | Activity (A549 [2]): inactive |
| Cc1c(OCC(=O)N2CC(C)OC(C)C2)ccc2c(=O)c3ccc(OCC(=O)N4CC(C)OC(C)C4)cc3oc12 (stereo not drawn) | 9.7% | 0.7% | 0.2% | 24% | 385 µM | 214 µM | 98.3% | 116 µM | 66.9% | 0.8% | 295 µM | 141 µM |  |
| CN1CCN(C(=O)COc2ccc3c(=O)c4ccc(OCC(=O)N5CCN(C)CC5)cc4oc3c2)CC1 | 10.1% | 0.7% | 2.7% | 24.2% | > 400 µM | > 400 µM | 94.1% | > 400 µM | 66.4% | 2.5% | > 400 µM | > 400 µM |  |
| O=c1[nH]cc(F)c(=O)[nH]1 [FLUOROURACIL] |  |  |  |  | 35.9 µM | 72.1 µM |  | 98 µM |  |  | 39.9 µM | 15.4 µM | Activity (A549 [12]): 11.7%; Activity (A549 [13]): 15.3%; Activity (A549 [14]): 1%; Activity (A549 [15]): 0.6%; fold change (FC) (A549 [16]): 4.2; Activity (A549 [17]): 93.2%; Activity (A549 [18]): 74.3%; Activity (A549 [19]): 5.2% |
| Cc1c(OCC(=O)N2CC(C)CC(C)C2)ccc2c(=O)c3ccc(OCC(=O)N4CC(C)CC(C)C4)cc3oc12 (stereo not drawn) | 6% | 37.5% | 1.1% | 15.5% | 8.06 µM | 6.18 µM | 49% | 4.76 µM | 78.9% | 12.4% | 4.59 µM | 6.09 µM | fold change (FC) (A549 [2]): 2.04 |
| CC1CCCC(C)N1C(=O)COc1ccc2c(=O)c3ccc(OCC(=O)N4C(C)CCCC4C)cc3oc2c1 (stereo not drawn) | 9.8% | 1.5% | 1.1% | 33.5% | 24.3 µM | 6.68 µM | 87.7% | 13.8 µM | 57.4% | 9.1% | 17.2 µM | 15.7 µM | fold change (FC) (A549 [2]): 2.31 |
| Cc1c(OCC(=O)N2CCOCC2)ccc2c(=O)c3ccc(OCC(=O)N4CCOCC4)cc3oc12 | 11.8% | 0.9% | 0.1% | 28% | > 400 µM | > 400 µM | 98.7% | > 400 µM | 61% | 0.4% | > 400 µM | > 400 µM |  |
| O=C(COc1ccc2c(=O)c3ccc(OCC(=O)N4CCOCC4)cc3oc2c1)N1CCOCC1 | 9.6% | 0.5% | 0.9% | 25.1% | > 400 µM | > 400 µM | 97.9% | > 400 µM | 65.7% | 0.7% | > 400 µM | > 400 µM |  |
| Cc1c(OCC(=O)N2C(C)CCCC2C)ccc2c(=O)c3ccc(OCC(=O)N4C(C)CCCC4C)cc3oc12 (stereo not drawn) | 6.9% | 7.3% | 2.1% | 17.6% | 7.31 µM | 4.27 µM | 80.7% | 7.1 µM | 75.7% | 9.8% | 10.6 µM | 7.63 µM | fold change (FC) (A549 [2]): 3.45 |
| Cc1c(OCC(=O)N2CCN(C)CC2)ccc2c(=O)c3ccc(OCC(=O)N4CCN(C)CC4)cc3oc12 | 9% | 0.7% | 0.6% | 20.7% | 257 µM | 89.2 µM | 95.6% | 97.8 µM | 71.2% | 3.1% | 181 µM | 119 µM |  |
| Cc1c(OCC(=O)NC2CCCCC2C)ccc2c(=O)c3ccc(OCC(=O)NC4CCCCC4C)cc3oc12 (stereo not drawn) | 9.4% | 3.1% | 1% | 29.1% | 11 µM | 23.3 µM | 93.6% | 15.4 µM | 61.8% | 2.4% | 22.3 µM | 18.3 µM | Activity (A549 [2]): inactive |
| Cc1c(OCC(=O)NCC2CCCO2)ccc2c(=O)c3ccc(OCC(=O)NCC4CCCO4)cc3oc12 (stereo not drawn) | 13.2% | 1.2% | 0.9% | 13% | 98.4 µM | 34.5 µM | 95.4% | 78.7 µM | 74.6% | 2.5% | 27.5 µM | 33.8 µM | Activity (A549 [2]): inactive |
| O=C(COc1ccc2c(=O)c3ccc(OCC(=O)NCC4CCCO4)cc3oc2c1)NCC1CCCO1 (stereo not drawn) | 9.5% | 0.5% | 1.8% | 26.3% | > 400 µM | 249 µM | 96.5% | > 400 µM | 64.6% | 1.2% | > 400 µM | > 400 µM |  |
